Measured values taken from publication PMC7114883 (ACS Omega, 2020).
pIC50: −log10 of the molar value. Values after ≈ are worked out from the molar mass of the structure shown. Where two headings read alike, the source gives them in different places.

Legend:
P. falciparum NF54 [1] = test: In vitro antiplasmodium assay; type: cell-based, Plasmodium falciparum; settings: for in vitro antiplasmodium activity (in words): authors' Pf assays
hERG channel = hERG channel (Homo sapiens, UniProt Q12809); test: hERG channel inhibition; type: biochemical
hERG channel, sequence (Q12809 whole entry): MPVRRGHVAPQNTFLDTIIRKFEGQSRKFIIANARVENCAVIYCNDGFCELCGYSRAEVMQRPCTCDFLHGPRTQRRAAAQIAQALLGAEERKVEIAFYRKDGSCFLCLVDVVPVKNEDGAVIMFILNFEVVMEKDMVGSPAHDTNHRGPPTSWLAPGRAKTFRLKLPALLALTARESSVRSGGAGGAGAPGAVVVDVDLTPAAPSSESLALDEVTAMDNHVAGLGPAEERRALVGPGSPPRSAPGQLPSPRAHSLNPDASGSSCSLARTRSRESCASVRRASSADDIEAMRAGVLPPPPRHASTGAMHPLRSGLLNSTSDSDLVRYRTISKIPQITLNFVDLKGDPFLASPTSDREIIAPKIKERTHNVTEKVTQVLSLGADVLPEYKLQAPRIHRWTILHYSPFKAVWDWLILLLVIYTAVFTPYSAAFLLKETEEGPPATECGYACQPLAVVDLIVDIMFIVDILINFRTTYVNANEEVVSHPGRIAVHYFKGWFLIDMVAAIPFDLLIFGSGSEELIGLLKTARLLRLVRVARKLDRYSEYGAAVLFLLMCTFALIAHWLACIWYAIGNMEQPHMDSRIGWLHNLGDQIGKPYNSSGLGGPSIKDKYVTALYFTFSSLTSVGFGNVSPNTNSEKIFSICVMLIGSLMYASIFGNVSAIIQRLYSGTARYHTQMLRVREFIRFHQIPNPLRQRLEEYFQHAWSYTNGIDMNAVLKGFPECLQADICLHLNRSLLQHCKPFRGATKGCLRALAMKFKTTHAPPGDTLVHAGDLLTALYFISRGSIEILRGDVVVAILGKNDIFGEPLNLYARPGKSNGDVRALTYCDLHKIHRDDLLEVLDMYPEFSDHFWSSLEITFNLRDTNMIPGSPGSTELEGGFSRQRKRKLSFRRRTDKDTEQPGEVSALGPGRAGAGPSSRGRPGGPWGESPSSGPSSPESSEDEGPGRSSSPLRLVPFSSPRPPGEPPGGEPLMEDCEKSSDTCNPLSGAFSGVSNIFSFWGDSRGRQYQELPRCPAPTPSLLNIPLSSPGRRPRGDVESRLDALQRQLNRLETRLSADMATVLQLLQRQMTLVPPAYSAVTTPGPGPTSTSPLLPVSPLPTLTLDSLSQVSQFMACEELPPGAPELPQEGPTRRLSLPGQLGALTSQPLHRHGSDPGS

[2] = Aqueous solubility, miniaturized shake flask method; type: physicochemical; settings: aqueous solution, 25 °C, thermodynamic from solid
[3] = Microsomal metabolic stability, human liver microsomes; type: in vitro ADME; settings: pooled human liver microsomes, pH 7.4
Procedure, shortened: (§1)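 Test compound at 0.1 μM incubated at 37 °C, in duplicate, with liver microsomes (mouse, rat or pooled human; final protein 0.4 mg/mL) in 0.1 M phosphate buffer pH 7.4, with and without 1 mM NADPH. Quenched with ice-cold acetonitrile containing internal standard, centrifuged, and supernatant analysed by LC–MS/MS. Parent remaining after 30 min expressed as percent.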

[4] = Microsomal metabolic stability, mouse liver microsomes; type: in vitro ADME; settings: pH 7.4
Procedure, shortened: as §1

[5] = Microsomal metabolic stability, rat liver microsomes; type: in vitro ADME; settings: pH 7.4
Procedure, shortened: as §1

[6] = system: Chinese hamster ovarian (CHO) cell line; test: Cytotoxicity MTT assay; type: cell-based; settings: CHO cells, relative to 4-unsubstituted compound 3
Solubility at pH 6.8 = type: physicochemical; settings: pH 6.8, aqueous buffer
[7] = PAMPA parallel artificial membrane permeability assay; type: in vitro ADME; settings: fraction absorbed
[8] = In vitro metabolic stability in mouse liver microsomes; type: in vitro ADME
[9] = In vitro metabolic stability in human liver microsomes; type: in vitro ADME
P. falciparum NF54 [10] = test: Pf NF54 activity determined at NITD; type: cell-based; settings: Plasmodium falciparum, NF54, read-out: IC50 PfNF54
[11] = system: Chinese hamster ovarian (CHO) cell line; settings: read-out: IC50 (CHO); reference drug; ref Singh et al. 33; cited from earlier work
P. falciparum NF54 [12] = settings: read-out: IC50 PfNF54; reference drugs; ref Singh et al. 33; cited from earlier work
P. falciparum K1 [13] = settings: read-out: IC50 PfK1; reference drugs; ref Singh et al. 33; cited from earlier work
P. falciparum K1 [14] = test: In vitro antiplasmodium assay; type: cell-based; settings: Plasmodium falciparum, K1, read-out: IC50 PfK1
[15] = Pharmacokinetic studies in rats; type: in vivo; settings: rat, plasma, iv, 1 mg/kg
[16] = P. berghei mouse model efficacy; type: in vivo, Plasmodium berghei (NMRI mice); settings: female, NMRI, plasma, po, 100 mg/kg
[17] = P. falciparum SCID mouse model efficacy; type: in vivo, Plasmodium falciparum (NOD-scid IL-2Rγnull mice); settings: female, NOD-scid IL-2Rγnull, plasma, po, 25 mg/kg
[18] = Plasmodium falciparum, NF54, read-out: IC50 PfNF54, drug-sensitive NF54 strain, mean of ≥2 independent experiments
[19] = read-out: IC50 PfNF54, drug-sensitive NF54 strain, mean of ≥2 independent experiments

SMILES | pIC50 (P. falciparum NF54 [1]; [18]) | remaining at 0.5 h, 0.1 μM [3] | remaining at 0.5 h, 0.1 μM [4] | remaining at 0.5 h, 0.1 μM [5] | in vitro antiplasmodium activity (in words) (P. falciparum NF54 [1]) | pIC50 (hERG channel) | further results
COC(=O)c1ccc2c(c1)nc(C1CCNCC1)n2Cc1ccccc1 [Compound 46d] | – | – | – | – | inactive | – | –
CC(=O)N1CCN(c2nc3cc(Cl)ccc3n2Cc2ccccc2)CC1 [Compound 18] | < 6.00 | – | – | – | – | 6.41 | –
O=C(O)CN1CCN(c2nc3cc(Cl)ccc3n2Cc2ccccc2)CC1 [Compound 20] | < 5.00 | – | – | – | inactive | – | solubility at 20 h ([2]; pH 6.5, aqueous buffer): 200 µM (≈ 77 µg/mL)
C[C@@H]1CN(c2nc3cc(Cl)ccc3n2Cc2ccccc2)C[C@H](C)N1 [Compound 27] | – | 23.2% | 31.3% | 36.5% | – | 7.77 | –
Cl.c1ccc(Cn2c(N3CCNCC3)nc3ccccc32)nc1 [Compound 59] | 5.01 | – | – | – | inactive | – | –
Cl.Cn1c(N2CCNCC2)nc2ccccc21 [Compound 60, 1-methyl-2-(piperazin-1-yl)-1H-benzo[d]imidazole hydrochloride] | – | – | – | – | inactive | – | pIC50 (P. falciparum NF54 [1]; Plasmodium falciparum, NF54, read-out: IC50 PfNF54): < 5.00
CS(=O)(=O)c1ccc2c(c1)nc(C1CCNCC1)n2Cc1ccccc1.Cl [Compound 46e] | – | – | – | – | inactive | – | –
O=C1CN(c2nc3cc(Cl)ccc3n2Cc2ccccc2)CCN1 [Compound 17] | < 6.00 | – | – | – | – | 5.64 | –
O=C(NCCCNc1nc2ccccc2n1Cc1ccccc1)c1cc(Cl)cc(Cl)c1 [Compound 21] | 5.02 | – | – | – | completely inactive | – | solubility at 20 h ([2]; pH 2, simulated gastric fluid): 10 µM (≈ 4.53 µg/mL)
Cc1ccc(C(=O)N2CCN(c3nc4cc(Cl)ccc4n3Cc3ccccc3)CC2)cc1 [Compound 23] | < 5.00 | – | – | – | completely inactive | – | –
c1ccc(Cn2c(N3CCNCC3)nc3ccccc32)cc1 [Compound 1, Lerisetron, reference compound] | – | – | – | – | – | 6.49 | solubility (Solubility at pH 6.8): > 1000 µM; PAMPA (%FA) [7]: 99 %FA; In vitro metabolic stability in liver microsomes, mouse [8]: 29 µL/min/mg; In vitro metabolic stability in liver microsomes, human [9]: 26.6 µL/min/mg; pIC50 (P. falciparum NF54 [10]): 6.09
CC[C@H]1CN2CCc3cc(OC)c(OC)cc3[C@@H]2C[C@@H]1C[C@H]1NCCc2cc(OC)c(OC)cc21 [Emetine] | – | – | – | – | – | – | pIC50 [11]: 7.02
O=S(=O)(c1ccc(Cl)cc1)N1CCN(c2nc3cc(Cl)ccc3n2Cc2ccccc2)CC1 [Compound 25] | 5.28 | – | – | – | completely inactive | – | –
Cc1ccc(Cn2c(N3CCC(C(=O)NCc4cccs4)CC3)nc3ccccc32)cc1 [Compound 26, 1-(1-(4-methylbenzyl)-1H-benzo[d]imidazol-2-yl)-N-(thiophen-2-ylmethyl)piperidine-4-carboxamide] | 6.22 | – | – | – | weakly active | – | solubility at 20 h ([2]; pH 6.5, aqueous buffer): < 5 µM
C[C@H]1[C@H](OC(=O)CCC(=O)O)O[C@@H]2O[C@@]3(C)CC[C@H]4[C@H](C)CC[C@@H]1[C@@]24OO3 [Artesunate] | – | – | – | – | – | – | pIC50 (P. falciparum NF54 [12]): 8.40; pIC50 (P. falciparum K1 [13]): 8.52
CCN(CC)CCCC(C)Nc1ccnc2cc(Cl)ccc12 (stereo not shown) [Chloroquine] | – | – | – | – | – | – | pIC50 (P. falciparum NF54 [12]): 7.80; pIC50 (P. falciparum K1 [13]): 6.71
N#CCN1CCN(c2nc3cc(Cl)ccc3n2Cc2ccccc2)CC1 [Compound 19] | 6.51 | 8.6% | 2% | 1.2% | – | 6.74 | pIC50 (P. falciparum K1 [14]): 6.34; solubility at 20 h ([2]; pH 2, simulated gastric fluid): > 150 µM; solubility at 20 h ([2]; pH 6.5, aqueous buffer): < 5 µM
NCCNc1nc2cc(Cl)ccc2n1Cc1ccccc1 [Compound 33, N^1-(1-benzyl-5-chloro-1H-benzo[d]imidazol-2-yl)ethane-1,2-diamine] | – | 98.9% | 71.2% | 88% | – | 5.66 | hERG safety window (hERG channel; hERG versus antiplasmodium activity): 10 fold
NC1CCN(c2nc3cc(Cl)ccc3n2Cc2ccccc2)CC1 [Compound 28] | – | 80.9% | 76% | 39.9% | – | 7.15 | –
Cc1ccc(C(=O)N2CCN(c3nc4ccccc4n3C)CC2)cc1.Cl [Compound 22] | < 5.00 | – | – | – | completely inactive | – | –
Cl.Clc1ccc2c(c1)nc(N1CCNCC1)n2Cc1ccccc1 [Compound 3] | – | 74.4% | 63% | 42.1% | – | 8.05 | solubility at 20 h ([2]; pH 2, simulated gastric fluid): 150 µM; solubility at 20 h ([2]; pH 6.5, aqueous buffer): 140 µM; half-life [15]: 119 min; AUC [16]: 377 µM·h; Cmax [16]: 20.6 µM; AUC [17]: 86 µM·h; Cmax [17]: 5.2 µM; solubility (Solubility at pH 6.8): 770 µM; PAMPA (%FA) [7]: 99 %FA
NCCCNc1nc2cc(Br)ccc2n1Cc1ccccc1 [Compound 41, N^1-(1-Benzyl-5-bromo-1H-benzo[d]imidazol-2-yl)propane-1,3-diamine] | – | 99.4% | 98.6% | 97% | – | – | –

Now from value to molecule, other results behind:

pIC50 (P. falciparum NF54 [1]; [18]) | remaining at 0.5 h, 0.1 μM [3] | remaining at 0.5 h, 0.1 μM [4] | remaining at 0.5 h, 0.1 μM [5] | SMILES | in vitro antiplasmodium activity (in words) (P. falciparum NF54 [1]) | pIC50 (hERG channel) | further results
– | 97.4% | 91.6% | 93.8% | Clc1ccc2c(nc(N3CCNCC3)n2Cc2ccccc2)c1Br [Compound 42k] | – | – | fold more cytotoxic than 3 [6]: ~4 fold
< 6.00 | – | – | – | Clc1ccc2c(c1)nc(N1CCOCC1)n2Cc1ccccc1 [Compound 16a, 4-(1-Benzyl-5-chloro-1H benzo[d]imidazol-2-yl)morpholine] | – | – | –
– | 88.2% | 94% | 89.8% | Brc1ccc2c(c1)nc(N1CCNCC1)n2Cc1ccccc1 [Compound 16b, 1-Benzyl-5-bromo-2-(piperazin-1-yl)-1H-benzo[d]imidazole] | – | 7.52 | pIC50 (P. falciparum NF54 [1]; [19]): 7.37
– | 92.2% | 82% | 95.6% | FC(F)(F)c1ccc2c(c1)nc(N1CCNCC1)n2Cc1ccccc1 [Compound 14c] | – | 6.82 | –
– | 91.8% | 97.6% | 92.9% | Clc1ccc2c(c1)nc(C1CCNCC1)n2Cc1ccccc1 [Compound 46a, 1-Benzyl-5-chloro-2-(piperidin-4-yl)-1H-benzo[d]imidazole] | – | 6.34 | pIC50 (P. falciparum NF54 [1]; [19]): 7.42
– | 99.3% | 97.4% | 97.7% | Brc1ccc2c(c1)nc(C1CCNCC1)n2Cc1ccccc1 [Compound 46b] | – | – | –
< 6.00 | – | – | – | c1ccc(Cn2c(N3CCNCC3)nc3cnccc32)cc1 [Compound 57b] | inactive | – | –
< 5.00 | – | – | – | c1ccc2c(c1)nc(N1CCNCC1)n2Cc1ccncc1 [Compound 14i] | inactive | – | –
< 6.00 | – | – | – | Cl.Clc1ccc2c(c1)nc(N1CCNCC1)n2CCc1ccccc1 [Compound 16g, 5-Chloro-1-phenethyl-2-(piperazin-1-yl)-1H-benzo[d]imidazole Hydrochloride] | inactive | – | –
– | 76.3% | 72.5% | 66.1% | Cl.Clc1ccc2c(nc(N3CCNCC3)n2Cc2ccccc2)c1Cl [Compound 42a] | – | 6.23 | fold more cytotoxic than 3 [6]: ~4 fold
